Test [1] has as its target Cruzipain (Trypanosoma cruzi) (UniProt P25779). Kind of test: (§1) Inhibition of cruzain. Particulars: concentration not given here. On the set-up: concentration or dose not given beside the values. The method in brief:
(§2)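 Recombinant enzyme at 4 nM with Z-Phe-Arg-AMC substrate in buffer A (100 mM Na acetate pH 5.5, 5 mM DTT, 0.001% Triton X-100). Enzyme and inhibitor were preincubated 5 min at 25 °C, then substrate was added. Inhibitor serial dilutions were made in DMSO, 10–10,000 nM. IC50 was read directly from a semi-log plot of rate versus inhibitor concentration.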

The next test addresses Cruzipain (Trypanosoma cruzi, UniProt P25779). Described as §1. The method in brief: as §2
The target in test [2] is Rhodesain (Trypanosoma brucei rhodesiense) (UniProt Q95PM0). The test is described as follows: (§3) Inhibition of rhodesain. Set-up: concentration or dose not given beside the values. Conditions: concentration not given here. The procedure, abridged:
as §2

For a further test, the target named is Rhodesain (Trypanosoma brucei rhodesiense, UniProt Q95PM0). Described as §3. The method in brief:
as §2

The nature of test [3]: (§4) Inhibition of Trypanosoma brucei brucei cathepsin B. The method in brief: (§5)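 Recombinant T. brucei cathepsin B at 40 nM with Z-Phe-Arg-AMC in buffer A (100 mM Na acetate pH 5.5, 5 mM DTT, 0.001% Triton X-100). Enzyme was preincubated 5 min at 25 °C with inhibitor (500–10,000 nM, DMSO serial dilutions) before substrate addition. Cleavage was followed by fluorescence at ex 355/em 460 nm, 25 °C. IC50 was taken from a semi-log rate versus concentration plot.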

The subject of test [4] is Trypanosoma brucei brucei. The test is described as §4. Particulars: concentration not given here. The method in brief: as §5
The target in test [5] is Cruzipain (Trypanosoma cruzi) (UniProt P25779). Kind of test: Ratio of kinact to ki for cruzain. On the set-up: unit not given here. The procedure, abridged: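 Continuous assay: enzyme was added by the instrument to inhibitor dilutions with Z-Phe-Arg-AMC in pH 5.5 acetate/DTT buffer while fluorescence was recorded. Progress curves were followed 5 min at 25 °C over a 10-fold dilution range of inhibitor. kobs came from pseudo-first-order fits. For hyperbolic kobs dependence, kinact and Ki were fitted by nonlinear regression to a two-step irreversible mechanism with substrate correction.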

Test [6] has as its system Trypanosoma brucei brucei. The test is described as follows: Antimicrobial activity against Trypanosoma brucei brucei. It is filed as functional. Set-up: concentration or dose not given beside the values.

Cruzipain, sequence (P25779 whole entry): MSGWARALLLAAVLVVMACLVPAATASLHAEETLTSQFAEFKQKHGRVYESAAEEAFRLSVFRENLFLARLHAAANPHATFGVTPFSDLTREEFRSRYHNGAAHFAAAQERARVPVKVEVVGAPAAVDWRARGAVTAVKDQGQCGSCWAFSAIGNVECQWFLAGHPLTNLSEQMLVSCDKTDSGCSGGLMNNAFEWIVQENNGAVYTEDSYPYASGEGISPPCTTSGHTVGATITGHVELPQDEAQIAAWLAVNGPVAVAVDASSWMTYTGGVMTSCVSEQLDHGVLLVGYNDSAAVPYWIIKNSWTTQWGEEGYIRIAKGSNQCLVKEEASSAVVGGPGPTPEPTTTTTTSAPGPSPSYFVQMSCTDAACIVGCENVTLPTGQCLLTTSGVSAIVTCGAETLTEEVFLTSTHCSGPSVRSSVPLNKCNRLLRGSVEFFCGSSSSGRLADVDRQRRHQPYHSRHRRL
Cruzipain (Trypanosoma cruzi), sequence (P25779 123-467 limits assumed): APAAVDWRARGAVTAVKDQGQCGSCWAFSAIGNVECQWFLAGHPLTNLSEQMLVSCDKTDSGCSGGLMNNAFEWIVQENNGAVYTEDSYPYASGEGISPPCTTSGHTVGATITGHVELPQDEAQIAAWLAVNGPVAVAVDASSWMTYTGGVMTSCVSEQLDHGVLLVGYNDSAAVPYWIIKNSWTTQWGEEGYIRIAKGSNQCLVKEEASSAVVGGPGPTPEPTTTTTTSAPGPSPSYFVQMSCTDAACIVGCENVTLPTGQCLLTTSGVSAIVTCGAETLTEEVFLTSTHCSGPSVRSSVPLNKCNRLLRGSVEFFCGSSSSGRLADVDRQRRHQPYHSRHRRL
Rhodesain (Trypanosoma brucei rhodesiense), sequence (Q95PM0 1-450): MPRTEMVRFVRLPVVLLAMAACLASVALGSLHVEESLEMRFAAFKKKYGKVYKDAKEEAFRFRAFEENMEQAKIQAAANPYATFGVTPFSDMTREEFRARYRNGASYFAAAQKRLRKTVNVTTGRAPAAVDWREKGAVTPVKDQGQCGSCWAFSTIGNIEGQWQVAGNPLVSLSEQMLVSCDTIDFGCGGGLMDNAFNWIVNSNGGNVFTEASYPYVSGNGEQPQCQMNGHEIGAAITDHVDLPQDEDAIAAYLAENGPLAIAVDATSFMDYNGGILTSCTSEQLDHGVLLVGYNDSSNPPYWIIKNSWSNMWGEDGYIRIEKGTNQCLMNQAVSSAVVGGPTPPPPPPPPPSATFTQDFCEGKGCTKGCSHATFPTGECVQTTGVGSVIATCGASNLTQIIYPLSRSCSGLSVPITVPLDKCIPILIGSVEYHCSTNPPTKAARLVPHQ
Rhodesain, sequence (Q95PM0 whole entry): as the sequence (Q95PM0 1-450) above

As a reminder, the inhibition is the relative decrease from the control value, in per cent. Usually IC50 stands for the concentration at which inhibition is half-maximal. One may read the Inhibition as the change of the read-out against control, counted positive when it falls. `CCOC(=O)[C@@H]1O[C@@H]1C(=O)[C@H](CCc1ccccc1)NC(=O)[C@H](Cc1ccccc1)NC(=O)OCc1ccccc1`: the inhibition amounted to 55% in test [1], 80% in test [2] and 47% in test [4]. The IC50 came out at 50 nM at Cruzipain, 30 nM on Rhodesain and 400 nM in test [3]. For the same compound, in test [5], the Ratio stood at 25200. Further, the Inhibition in test [6] is -2%.
Regarding `CCOC(=O)[C@@H]1O[C@H]1[C@@H](O)[C@H](CCc1ccccc1)NC(=O)[C@H](Cc1ccccc1)NC(=O)OCc1ccccc1`, the inhibition in test [1] stood at 1%; in test [2], 3%; in test [4], 3%. The Inhibition in test [6] is given as 17%.
Regarding `CCOC(=O)[C@H]1O[C@H]1C(=O)[C@H](CCc1ccccc1)NC(=O)[C@H](Cc1ccccc1)NC(=O)OCc1ccccc1`, the inhibition in test [1] was determined as 93%; in test [2] it was 98%; in test [4] it was 51%. For the same compound, the IC50 was 20 nM against Cruzipain, 3.5 nM against Rhodesain and greater than 1000 nM in test [3]. The Ratio in test [5] is 82900. The Inhibition in test [6] is 42%.
For `O=C(N[C@@H](Cc1ccccc1)C(=O)N[C@@H](CCc1ccccc1)C(=O)[C@H]1CO1)OCc1ccccc1`, the IC50 at Cruzipain was greater than 1000 nM. The Ratio in test [5] amounted to 128000.
`CCOC(=O)[C@H]1O[C@H]1[C@H](O)[C@H](CCc1ccccc1)NC(=O)[C@H](Cc1ccccc1)NC(=O)OCc1ccccc1`: the inhibition was 5% in test [1], -4% in test [2] and 6% in test [4]. Also, the Inhibition in test [6] is -37%.
Regarding `CC(C)CCNC(=O)[C@H](CC(C)C)NC(=O)[C@H]1OC1C(=O)O` (single isomer, unassigned), the Ratio in test [5] turned out to be 70600.
For `CN1CCN(C(=O)N[C@@H](Cc2ccccc2)C(=O)N[C@H](/C=C/S(=O)(=O)c2ccccc2)CCc2ccccc2)CC1` [K-777], the inhibition was found to be 100% in test [1] and 72% in test [2]. Also, inhibition in test [3] was half-maximal at 2000 nM (IC50). In addition, the Inhibition in test [6] is 99%.
For the compound `O=C(N[C@@H](Cc1ccccc1)C(=O)N[C@@H](CCc1ccccc1)C(=O)[C@@H]1CO1)OCc1ccccc1`, the IC50 against Cruzipain stood at 10 nM. For the same compound, the Ratio in test [5] was determined as 330000.
